In ChEMBL document CHEMBL4196050, “Design, synthesis, and biological evaluation of compounds with a new scaffold as anti-neuroinflammatory agents for the treatment of Alzheimer's disease” (Eur J Med Chem, 2018):
Calls of active or inactive are those of the source. No cut-off for these calls is given here.

Assays:
[1] = system: BV-2; assay: Antineuroinflammatory activity in mouse BV2 cells assessed as inhibition of LPS-induced NO production pretreated for 30 mins followed by LPS stimulation and measured after 24 hrs by Griess assay; type: functional, cell-based
Method in brief: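 BV2 microglia plated at 4 × 10⁵ cells/mL and grown 48 h, then medium replaced. Compounds at various concentrations given 30 min before LPS; incubated 24 h at 37 °C. Equal volume of Griess reagent added to medium, 10 min at room temperature, absorbance read at 540 nm. % inhibition = (F_L − F_C)/(F_L − F₀) × 100. IC50 by nonlinear regression, ≥3 independent experiments, mean SEM.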

[2] = system: BV-2; assay: Antineuroinflammatory activity in mouse BV2 cells assessed as inhibition of LPS-induced TNFalpha production after 24 hrs by ELISA; type: functional, cell-based; details: BV-2, 24 h
Method in brief: (§1)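 BV2 cells plated at 4 × 10⁵ cells/mL, grown 48 h, medium replaced with DMEM. Compound added first, then LPS; incubated 24 h at 37 °C. TNF-α or IL-1β in culture medium measured by ELISA. % inhibition = (F_L − F_C)/(F_L − F₀) × 100 against LPS-only and unstimulated cells. IC50 by nonlinear regression of ≥3 independent experiments, mean SEM.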

[3] = system: BV-2; assay: Antineuroinflammatory activity in mouse BV2 cells assessed as inhibition of LPS-induced IL-1beta production after 24 hrs by ELISA; type: functional, cell-based; details: BV-2, 24 h; method in brief: as §1
[4] = Permeability of the compound after 10 hrs by PAMPA; type: ADME; details: read-out: permeability
Method in brief: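 PAMPA-BBB: filter coated with porcine brain lipid in dodecane (20 mg/mL); acceptor PBS/EtOH (7:3). DMSO stocks (5 mg/mL) diluted 50-fold in PBS/EtOH into donor wells. Sandwich left 10 h at 25 °C; acceptor concentration read by UV plate reader. Pe from volumes, filter area, time and acceptor/equilibrium absorbance. Means SD of ≥3 experiments; Pe > 4.7 × 10⁻⁶ cm/s taken as BBB-permeable.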

[5] = system: BV-2; assay: Antineuroinflammatory activity in mouse BV2 cells assessed as inhibition of LPS-induced iNOS production pretreated for 30 mins followed by LPS stimulation for 16 hrs by Western blot analysis; type: functional, cell-based
[6] = target: T1, NF-kappa-B inhibitor alpha (Mus musculus) (UniProt Q9Z1E3); assay: Inhibition of LPS-induced IkappaBalpha phosphorylation in mouse BV2 cells up to 10 uM preincubated for 30 mins followed by LPS-stimulation for 16 hrs by Western blot analysis; type: cell-based
T1 sequence (whole entry): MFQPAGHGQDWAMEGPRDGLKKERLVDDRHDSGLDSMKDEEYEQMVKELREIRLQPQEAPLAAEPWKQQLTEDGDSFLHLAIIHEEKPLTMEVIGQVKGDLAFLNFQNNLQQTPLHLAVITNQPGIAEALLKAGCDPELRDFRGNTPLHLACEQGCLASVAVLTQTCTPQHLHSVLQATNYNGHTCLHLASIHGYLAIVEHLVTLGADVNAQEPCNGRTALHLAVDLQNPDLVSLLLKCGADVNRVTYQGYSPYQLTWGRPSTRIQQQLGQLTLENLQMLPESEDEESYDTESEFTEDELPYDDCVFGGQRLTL
Method in brief: (§2)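 BV2 cells in 6-well plates, with or without compound 30 min, then with or without LPS for 16 h. Lysed in RIPA with protease and phosphatase inhibitors; cytoplasmic and nuclear fractions separated; protein by BCA. Run on 10% SDS-PAGE, PVDF, milk/TBST block 2 h, primary antibody 4 °C overnight, secondary 2 h at room temperature, chemiluminescence. Phospho-ERK1/2 (Thr202/Tyr204), p38 (Thr180/Tyr182), JNK (Thr183/Tyr185), IκBα (Ser32); GAPDH and Lamin B references. Three independent experiments.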

[7] = target: Transcription factor p65 (Mus musculus) (UniProt Q04207); assay: Inhibition of LPS-induced p65 translocation from cytoplasm to nucleus in mouse BV2 cells up to 10 uM preincubated for 30 mins followed by LPS-stimulation for 16 hrs by Western blot analysis; type: cell-based; method in brief: as §2
Chain of Transcription factor p65 (Mus musculus) (Q04207 whole entry): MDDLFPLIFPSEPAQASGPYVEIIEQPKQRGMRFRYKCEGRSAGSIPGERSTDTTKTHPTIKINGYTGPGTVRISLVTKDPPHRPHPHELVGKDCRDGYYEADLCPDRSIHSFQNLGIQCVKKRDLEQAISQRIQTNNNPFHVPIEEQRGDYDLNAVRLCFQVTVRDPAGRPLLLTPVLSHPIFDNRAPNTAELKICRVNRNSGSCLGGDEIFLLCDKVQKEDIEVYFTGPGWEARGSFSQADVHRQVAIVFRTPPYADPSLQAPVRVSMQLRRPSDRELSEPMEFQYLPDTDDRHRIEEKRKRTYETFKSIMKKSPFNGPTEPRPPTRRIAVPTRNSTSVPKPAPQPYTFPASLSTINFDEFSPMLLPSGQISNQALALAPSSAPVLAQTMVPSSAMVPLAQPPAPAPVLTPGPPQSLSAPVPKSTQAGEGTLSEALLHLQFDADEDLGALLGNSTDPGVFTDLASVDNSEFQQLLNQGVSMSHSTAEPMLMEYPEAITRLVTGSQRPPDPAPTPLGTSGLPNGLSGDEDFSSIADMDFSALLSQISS

[8] = target: Mitogen-activated protein kinase 1 and 3 (ERK2 and ERK1) (Mus musculus) (UniProt P63085+Q63844); assay: Inhibition of LPS-induced ERK1/2 phosphorylation in mouse BV2 cells up to 10 uM preincubated for 30 mins followed by LPS-stimulation for 16 hrs by Western blot analysis; type: cell-based; method in brief: as §2
Chain of Mitogen-activated protein kinase 1 and 3 (ERK2 and ERK1) (Mus musculus) (P63085 whole entry, looked up): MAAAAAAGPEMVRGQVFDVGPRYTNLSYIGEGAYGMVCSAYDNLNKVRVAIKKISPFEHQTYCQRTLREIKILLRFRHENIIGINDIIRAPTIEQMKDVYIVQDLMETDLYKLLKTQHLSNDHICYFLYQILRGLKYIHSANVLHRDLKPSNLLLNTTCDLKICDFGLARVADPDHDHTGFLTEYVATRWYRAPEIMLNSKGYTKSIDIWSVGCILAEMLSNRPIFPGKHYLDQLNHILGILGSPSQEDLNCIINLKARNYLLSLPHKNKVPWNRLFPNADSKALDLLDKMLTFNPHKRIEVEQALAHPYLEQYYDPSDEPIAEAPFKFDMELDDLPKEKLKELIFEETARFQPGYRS
Chain of Mitogen-activated protein kinase 1 and 3 (ERK2 and ERK1) (Mus musculus) (Q63844 whole entry, looked up): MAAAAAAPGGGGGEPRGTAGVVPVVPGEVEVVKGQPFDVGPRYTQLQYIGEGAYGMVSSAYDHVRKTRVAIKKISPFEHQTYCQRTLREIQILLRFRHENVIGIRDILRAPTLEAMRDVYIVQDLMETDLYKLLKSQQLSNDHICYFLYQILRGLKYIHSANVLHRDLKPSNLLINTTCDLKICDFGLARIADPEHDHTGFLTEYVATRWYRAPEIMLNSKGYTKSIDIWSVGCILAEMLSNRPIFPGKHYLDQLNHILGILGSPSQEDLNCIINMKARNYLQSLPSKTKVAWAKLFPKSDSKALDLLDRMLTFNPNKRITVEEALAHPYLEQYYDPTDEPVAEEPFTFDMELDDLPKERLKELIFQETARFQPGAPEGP

[9] = species on record: Mus musculus; assay: Inhibition of LPS-induced JNK phosphorylation in mouse BV2 cells up to 10 uM preincubated for 30 mins followed by LPS-stimulation for 16 hrs by Western blot analysis; type: cell-based; method in brief: as §2
[10] = target: MAP kinase p38 (Mus musculus) (UniProt P47811+O08911+Q9WUI1+Q9Z1B7); assay: Inhibition of LPS-induced p38 phosphorylation in mouse BV2 cells up to 10 uM preincubated for 30 mins followed by LPS-stimulation for 16 hrs by Western blot analysis; type: cell-based; method in brief: as §2
[11] = Anti-inflammatory activity in LPS-induced mouse N9 cells assessed as reduction in IL-1beta production pretreated for 18 hrs followed LPS stimulation and measured after 48 hrs by ELISA; type: functional, cell-based

Structure (SMILES) | IC50 [1] | IC50 [2] | IC50 [3] | Papp at 10 h [4] | inhibition [6] | inhibition [7] | inhibition [8] | inhibition [10] | IC50 [11] | inhibition [5] | inhibition [9]
O=C(/C(=C/C=C/c1ccccc1)c1ccc(F)cc1)N1CCN(c2ncccn2)CC1 | 7.9 µM | 5.9 µM | 2.4 µM | 14.9 ×10⁻⁶ cm/s |  |  |  |  |  |  | 
O=C(/C(=C/c1ccc(Cl)cc1)c1ccccc1)N1CCN(c2ncccn2)CC1 | > 50 µM | > 50 µM | > 50 µM | 7.4 ×10⁻⁶ cm/s |  |  |  |  |  |  | 
COc1ccccc1/C=C(/C(=O)N1CCN(c2ncccn2)CC1)c1ccccc1 | 7.9 µM | 21.3 µM | 31.6 µM | 12.3 ×10⁻⁶ cm/s |  |  |  |  |  |  | 
COc1ccc(/C=C(/C(=O)N2CCN(c3ncccn3)CC2)c2cccc(C(F)(F)F)c2)cc1 | 22.4 µM | 26.5 µM | 15.2 µM | 14.7 ×10⁻⁶ cm/s |  |  |  |  |  |  | 
COc1ccc(/C=C(/C(=O)N2CCN(c3ncccn3)CC2)c2ccc(F)cc2)cc1 | 23.1 µM | 41.3 µM | 42.9 µM | 10.5 ×10⁻⁶ cm/s |  |  |  |  |  |  | 
O=C(/C(=C/c1ccc(Cl)cc1)c1ccc(F)cc1)N1CCN(c2ncccn2)CC1 | 25.1 µM | 17.8 µM | 36.4 µM | 7.8 ×10⁻⁶ cm/s |  |  |  |  |  |  | 
O=C(/C(=C/c1ccc(C(F)(F)F)cc1)c1ccc(F)cc1)N1CCN(c2ncccn2)CC1 | 3 µM | 6.6 µM | 8.9 µM | 7.6 ×10⁻⁶ cm/s |  |  |  |  |  |  | 
O=C(/C(=C/c1ccccc1Cl)c1cccc(C(F)(F)F)c1)N1CCN(c2ncccn2)CC1 | 19.9 µM | 25.1 µM | 18.4 µM | 15.1 ×10⁻⁶ cm/s |  |  |  |  |  |  | 
O=C(/C(=C/c1ccccc1Cl)c1ccccc1)N1CCN(c2ncccn2)CC1 | 10.1 µM | 17.6 µM | 9.3 µM | 9.4 ×10⁻⁶ cm/s |  |  |  |  |  |  | 
O=C(/C(=C/c1ccccc1)c1ccccc1)N1CCN(c2ncccn2)CC1 | 17.8 µM | 35.4 µM | > 50 µM | 14.3 ×10⁻⁶ cm/s |  |  |  |  |  |  | 
COc1ccccc1/C=C(/C(=O)N1CCN(c2ncccn2)CC1)c1cccc(C(F)(F)F)c1 | 31.7 µM | 34.7 µM | 41.2 µM | 9.7 ×10⁻⁶ cm/s |  |  |  |  |  |  | 
O=C(/C(=C/c1ccccc1)c1ccc(F)cc1)N1CCN(c2ncccn2)CC1 | 8.1 µM | 15.2 µM | 10.2 µM | 11.2 ×10⁻⁶ cm/s |  |  |  |  |  |  | 
Oc1ccc(/C=C/c2cc(O)cc(O)c2)cc1 [RESVERATROL] | 11.1 µM | 9.5 µM | 8.7 µM | 1.1 ×10⁻⁶ cm/s |  |  |  |  |  |  | 
O=C(/C(=C/c1cccc(Cl)c1)c1cccc(C(F)(F)F)c1)N1CCN(c2ncccn2)CC1 | 37.2 µM | 26.7 µM | 15.2 µM | 10.7 ×10⁻⁶ cm/s |  |  |  |  |  |  | 

Now from value to compound, other results behind:

IC50 [1] | IC50 [2] | IC50 [3] | Papp at 10 h [4] | inhibition [6] | inhibition [7] | inhibition [8] | inhibition [10] | IC50 [11] | Structure (SMILES) | inhibition [5] | inhibition [9]
> 50 µM | 37.5 µM | 25.7 µM | 14.3 ×10⁻⁶ cm/s |  |  |  |  |  | O=C(/C(=C/c1ccc(F)cc1)c1ccc(F)cc1)N1CCN(c2ncccn2)CC1 |  | 
12.6 µM | 16.2 µM | 7.8 µM | 11.2 ×10⁻⁶ cm/s |  |  |  |  |  | O=C(/C(=C/c1cccc(Cl)c1)c1ccccc1)N1CCN(c2ncccn2)CC1 |  | 
42.6 µM | > 50 µM | > 50 µM | 12.7 ×10⁻⁶ cm/s |  |  |  |  |  | COc1ccc(O)c(/C=C(/C(=O)N2CCN(c3ncccn3)CC2)c2cccc(C(F)(F)F)c2)c1 |  | 
15.6 µM | 19.8 µM | 31.2 µM | 12.3 ×10⁻⁶ cm/s |  |  |  |  |  | O=C(/C(=C/c1ccc(F)cc1)c1cccc(C(F)(F)F)c1)N1CCN(c2ncccn2)CC1 |  | 
1 µM | 2.6 µM | 0.5 µM | 12.6 ×10⁻⁶ cm/s | inactive | inactive | Active | Active |  | O=C(/C(=C/C=C/c1ccccc1)c1cccc(C(F)(F)F)c1)N1CCN(c2ncccn2)CC1 | Dose-dependent effect | Active
9.9 µM | 23.7 µM | 18.4 µM | 13.8 ×10⁻⁶ cm/s |  |  |  |  |  | COc1ccccc1/C=C(/C(=O)N1CCN(c2ncccn2)CC1)c1ccc(F)cc1 |  | 
48.1 µM | 36.4 µM | 11.4 µM | 14.1 ×10⁻⁶ cm/s |  |  |  |  |  | COc1ccc(O)c(/C=C(/C(=O)N2CCN(c3ncccn3)CC2)c2ccccc2)c1 |  | 
7.3 µM | 10.9 µM | 5.2 µM | 11.3 ×10⁻⁶ cm/s |  |  |  |  |  | O=C(/C(=C/c1ccccc1Cl)c1ccc(F)cc1)N1CCN(c2ncccn2)CC1 |  | 
 |  |  |  |  |  |  |  | 0.0034 µM | Cc1cc(-c2ccccc2)nnc1C(=O)N1CCN(c2ncccn2)CC1 |  | 
39.8 µM | > 50 µM | 25.3 µM | 7.2 ×10⁻⁶ cm/s |  |  |  |  |  | O=C(/C(=C/c1ccccc1)c1cccc(C(F)(F)F)c1)N1CCN(c2ncccn2)CC1 |  | 
26.9 µM | 43.1 µM | 21.9 µM | 5.1 ×10⁻⁶ cm/s |  |  |  |  |  | O=C(/C(=C/c1ccc(Cl)cc1)c1cccc(C(F)(F)F)c1)N1CCN(c2ncccn2)CC1 |  | 
11 µM | 9.4 µM | 11.9 µM | 9.4 ×10⁻⁶ cm/s |  |  |  |  |  | O=C(/C(=C/c1cccc(Cl)c1)c1ccc(F)cc1)N1CCN(c2ncccn2)CC1 |  | 
46.8 µM | > 50 µM | > 50 µM | 6.4 ×10⁻⁶ cm/s |  |  |  |  |  | COc1ccc(O)c(/C=C(/C(=O)N2CCN(c3ncccn3)CC2)c2ccc(F)cc2)c1 |  | 
9.5 µM | 16.9 µM | 3.4 µM | 10.3 ×10⁻⁶ cm/s |  |  |  |  |  | COc1ccc(/C=C(/C(=O)N2CCN(c3ncccn3)CC2)c2ccccc2)cc1 |  | 
14.9 µM | 21.6 µM | 11.3 µM | 8.2 ×10⁻⁶ cm/s |  |  |  |  |  | O=C(/C(=C/c1ccc(C(F)(F)F)cc1)c1ccccc1)N1CCN(c2ncccn2)CC1 |  | 
6.5 µM | 6.9 µM | 4.2 µM | 9.3 ×10⁻⁶ cm/s |  |  |  |  |  | O=C(/C(=C/c1ccc(C(F)(F)F)cc1)c1cccc(C(F)(F)F)c1)N1CCN(c2ncccn2)CC1 |  | 
